Key:
[1] = test system: Blood; assay: AUC (0 to t) in healthy human whole blood assessed as radioactivity at 1500 mg, iv infusion for 1 hr as single dose; assay type: ADME, organism-based; details: in vivo
In short: (§1)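 Six fasted healthy men received 1500 mg [14C]GSK2251052 as a 1-h i.v. infusion. Blood and plasma were sampled from predose to 336 h after infusion start. Radioactivity was counted by LSC; plasma below 870 ng eq/ml was reanalysed by accelerator MS, with predose background subtracted. Noncompartmental analysis used actual sampling times, linear-up/log-down trapezoids and CL = dose/AUC(0-∞).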

[2] = test system: Blood; assay: Clearance in healthy human whole blood assessed as radioactivity at 1500 mg, iv infusion for 1 hr as single dose; assay type: ADME, organism-based; details: in vivo; in short: as §1
[3] = test system: Blood; assay: Tmax in healthy human whole blood assessed as radioactivity at 1500 mg, iv infusion for 1 hr as single dose; assay type: ADME, organism-based; details: in vivo
In short: (§2)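 Healthy men got a single 1500 mg [14C] dose by 1 h i.v. infusion. K2EDTA blood was sampled up to 336 h. Radioactivity in blood and plasma was measured by LSC, with AMS for plasma below LLQ. Parent and M3 were measured by LC/MS/MS (5–10,000 ng/ml range). Noncompartmental analysis used actual times, with t1/2 = ln2/λz and Tmax observed directly, timed from infusion start.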

[4] = Drug recovery in healthy human urine at 1500 mg, iv infusion for 1 hr as single dose after 120 hrs; assay type: ADME, organism-based; details: read-out: Drug recovery
[5] = Drug recovery in healthy human feces at 1500 mg, iv infusion for 1 hr as single dose after 168 hrs; assay type: ADME, organism-based; details: faeces, read-out: Drug recovery
[6] = test system: Plasma; assay: Cmax in healthy human plasma assessed as radioactivity at 1500 mg, iv infusion for 1 hr as single dose; assay type: ADME, organism-based; set-up: dose 1500 mg, route intravenous; details: in vivo; in short: as §1
[7] = Drug recovery in healthy human feces at 1500 mg, iv infusion for 1 hr as single dose after 336 hrs; assay type: ADME, organism-based; details: read-out: Drug recovery
[8] = Total drug recovery in healthy human at 1500 mg, iv infusion for 1 hr as single dose after 24 hrs; assay type: ADME, organism-based; details: in vivo, read-out: Drug recovery
In short: (§3)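 Six healthy adult males, fasted ≥10 h, got one 1500 mg [14C]GSK2251052 dose ([…], 0.56 MBq) as a constant-rate 1-h IV infusion in 0.9% NaCl. Urine was collected at 0–6, 6–12 and 12–24 h, then in 24-h blocks to 336 h; feces in 24-h blocks. Urine was counted directly by LSC; feces were homogenized and combusted in duplicate before LSC. Cumulative recovery is given as mean % of dose.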

[9] = Total drug recovery in healthy human at 1500 mg, iv infusion for 1 hr as single dose after 96 hrs; assay type: ADME, organism-based; details: in vivo, read-out: Drug recovery; in short: as §3
[10] = Total drug recovery in healthy human at 1500 mg, iv infusion for 1 hr as single dose after 120 hrs; assay type: ADME, organism-based; details: in vivo, read-out: Drug recovery
[11] = Total drug recovery in healthy human at 1500 mg, iv infusion for 1 hr as single dose after 192 hrs; assay type: ADME, organism-based; details: in vivo, read-out: Drug recovery
[12] = Total drug recovery in healthy human at 1500 mg, iv infusion for 1 hr as single dose after 264 hrs; assay type: ADME, organism-based; details: in vivo, read-out: Drug recovery; in short: as §3
[13] = test system: Homo sapiens; assay: Toxicity in healthy human assessed as mortality at 1500 mg, iv infusion for 1 hr as single dose; assay type: organism-based; details: in vivo
In short: (§4)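 Single-center, open-label phase I study in six healthy adult males, fasted ≥10 h. Each got one 1500 mg [14C]GSK2251052 dose as a constant-rate 1-h IV infusion. Safety was monitored throughout, with follow-up for at least 336 h after dosing.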

[14] = test system: Homo sapiens; assay: Toxicity in healthy human assessed as serious adverse events at 1500 mg, iv infusion for 1 hr as single dose; assay type: organism-based; details: in vivo; in short: as §4
[15] = test system: Plasma; assay: Half life in healthy human plasma assessed as radioactivity at 1500 mg, iv infusion for 1 hr as single dose; assay type: ADME, organism-based; details: in vivo; in short: as §2
[16] = test system: Plasma; assay: Tmax in healthy human plasma assessed as radioactivity at 1500 mg, iv infusion for 1 hr as single dose; assay type: ADME, organism-based; details: in vivo; in short: as §2
[17] = Drug recovery in healthy human urine assessed as total radioactivity at 1500 mg, iv infusion for 1 hr as single dose after 120 to 336 hrs by HPLC method; assay type: ADME, organism-based; details: in vivo, in the assay text read “0 to 120 hrs” for “120 to 336 hrs”
In short: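 Urine pooled by weight per subject over 0–120 h; 120–336 h pools from all subjects combined into one composite. Centrifuged at ~21,000g, then supernatant profiled by HPLC (Atlantis T3, ammonium acetate pH 4.5/methanol, 30°C) with radiochemical detection plus MS identification. Results are % of dose, corrected for centrifugation recovery measured by triplicate LSC.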

[18] = Drug metabolism in cynomolgus monkey lung S9 fraction assessed as (S)-3-(3-(aminomethyl)-1-hydroxy-1,3-dihydrobenzo[c][1,2]oxaborol-7-yloxy)propanoicacid formation at 50 to 500 uM after 3 hrs by liquid scintillation counting in presence of NAD+; assay type: ADME, Macaca fascicularis; details: s9, 3 h
In short: (§5)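 [14C]GSK2251052 was incubated in triplicate for 1 or 3 h at 37°C with 4 mg/ml S9 (monkey liver, lung or kidney; human liver), liver cytosol or liver microsomes and 7.5 mM NAD+. Buffer was pyrophosphate at pH 7.4, 8.4 or 8.8. Controls lacked cofactor or enzyme. Reactions were quenched with acetonitrile, counted by LSC, and pooled for radio-HPLC.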

[19] = Drug metabolism in human liver S9 fraction assessed as (S)-3-(3-(aminomethyl)-1-hydroxy-1,3-dihydrobenzo[c][1,2]oxaborol-7-yloxy)propanoicacid formation at 50 to 500 uM after 3 hrs by liquid scintillation counting in presence of NAD+; assay type: ADME, subcellular; details: s9, 3 h; in short: as §5
[20] = test system: Liver cytosol; assay: Drug metabolism in human liver cytosol assessed as (S)-3-(3-(aminomethyl)-1-hydroxy-1,3-dihydrobenzo[c][1,2]oxaborol-7-yloxy)propanoicacid formation at 50 to 500 uM after 3 hrs by liquid scintillation counting in presence of NAD+; assay type: ADME; in short: as §5
[21] = Drug recovery in healthy human urine at 1500 mg, iv infusion for 1 hr as single dose after 192 hrs; assay type: ADME, organism-based; details: read-out: Drug recovery
[22] = Drug recovery in healthy human urine at 1500 mg, iv infusion for 1 hr as single dose after 264 hrs; assay type: ADME, organism-based; details: read-out: Drug recovery
[23] = Drug recovery in healthy human urine at 1500 mg, iv infusion for 1 hr as single dose after 336 hrs; assay type: ADME, organism-based; details: read-out: Drug recovery
[24] = Drug recovery in healthy human feces at 1500 mg, iv infusion for 1 hr as single dose after 48 hrs; assay type: ADME, organism-based; details: read-out: Drug recovery
[25] = Drug recovery in healthy human feces at 1500 mg, iv infusion for 1 hr as single dose after 96 hrs; assay type: ADME, organism-based; details: read-out: Drug recovery
[26] = test system: Liver microsome; assay: Drug metabolism in human liver microsomes assessed as (S)-3-(3-(aminomethyl)-1-hydroxy-1,3-dihydrobenzo[c][1,2]oxaborol-7-yloxy)propanoicacid formation at 50 to 500 uM after 3 hrs by liquid scintillation counting in presence of NAD+; assay type: ADME; in short: as §5
[27] = Drug metabolism in cynomolgus monkey liver S9 fraction assessed as (S)-3-(3-(aminomethyl)-1-hydroxy-1,3-dihydrobenzo[c][1,2]oxaborol-7-yloxy)propanoicacid formation at 50 to 500 uM after 3 hrs by liquid scintillation counting in presence of NAD+ and ADH inhibitor 4-MP; assay type: ADME, subcellular, Macaca fascicularis; details: s9, 3 h
In short: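 NAD+ (7.5 mM) incubations of [14C]GSK2251052 with 4 mg/ml monkey liver cytosol or liver S9 in pyrophosphate buffer included 4-MP at 0.6 mM final. Incubations ran in triplicate at 37°C. Extracts were counted by LSC and pooled for radio-HPLC.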

Cl.N[14CH2][C@H]1OB(O)c2c(OCCCO)cccc21
AUCt [1]: 141 µg·h/mL | CL [2]: 7.79 L/h | Tmax [3]: 55 min | dose excreted at 120 h [4]: 83.4% | dose excreted at 168 h [5]: 7.6% | Cmax [6]: 24300 ng/mL | dose excreted at 336 h [7]: 7.6% | dose excreted at 24 h [8]: 51.3% | dose excreted at 96 h [9]: 87.5% | dose excreted at 120 h [10]: 90.7% | dose excreted at 192 h [11]: 95% | dose excreted at 264 h [12]: 97% | Activity [13]: Non-toxic | Activity [14]: Non-toxic | t1/2 [15]: 96 h | Tmax [16]: 55 min | Drug recovery [17]: 83.1% | Drug metabolism [18]: metabolite_not_detected | Drug metabolism [19]: metabolite_not_detected | Drug metabolism [20]: metabolite_not_detected | dose excreted at 192 h [21]: 87.4% | dose excreted at 264 h [22]: 89.3% | dose excreted at 336 h [23]: 90.5% | dose excreted at 48 h [24]: 1.3% | dose excreted at 96 h [25]: 6.4% | Drug metabolism [26]: metabolite_not_detected | Drug metabolism [27]: metabolite_not_detected
